Test results as given in ChEMBL document CHEMBL3352359, “Cycloartane triterpenoids and their glycosides from the rhizomes of Cimicifuga foetida” (J Nat Prod, 2014).

Assays:
Assay type in all cases: functional, cell-based
[1] = Cytotoxicity against human SMMC-7721 cells after 48 hrs by MTT assay; conditions: SMMC-7721, 48 h
Method in brief: (§1)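 Adherent cells grown in DMEM with 10% FBS at 37 °C under 5% CO2. Cells were seeded in 96-well plates and left 12 h to attach, then exposed in triplicate to a range of compound concentrations for 48 h, with cisplatin as positive control. MTT read-out was absorbance at 570 nm (reference 630 nm). IC50 was derived by the Reed–Muench method.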

[2] = Cytotoxicity against human H460 cells after 48 hrs by MTT assay; conditions: NCI-H460, 48 h; method in brief: as §1
[3] = test system: MCF7; assay: Cytotoxicity against human MCF7 cells after 48 hrs by MTT assay; conditions: MCF7, 48 h; method in brief: as §1
[4] = Cytotoxicity against human HL60 cells after 48 hrs by MTT assay; conditions: HL-60, 48 h
Method in brief: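 HL-60 suspension cells were grown in DMEM with 10% FBS at 37 °C under 5% CO2. They were seeded at 1 × 10^5 cells/mL in 96-well plates just before compound addition, then exposed in triplicate to graded concentrations for 48 h, with cisplatin as positive control. MTT absorbance was read at 570 nm against 630 nm reference. IC50 was calculated by the Reed–Muench method.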

[5] = test system: HeLa; assay: Cytotoxicity against human HeLa cells after 48 hrs by MTT assay; method in brief: as §1

Measured: IC50

C[C@H](CC(=O)[C@H](O)C(C)(C)O)[C@H]1C(=O)C[C@@]2(C)C3=CC[C@H]4C(C)(C)[C@@H](O[C@@H]5OC[C@@H](O)[C@H](O)[C@H]5O)CC[C@@]4(O)CC3=CC[C@]12C
> 10 µM: all assays above

CC(=O)O[C@@H]1C[C@@]23C[C@@]24CC[C@H](O[C@@H]2OC[C@@H](O)[C@H](O)[C@H]2O)C(C)(C)[C@@H]4CC[C@H]3[C@]2(C)[C@@H](O)[C@]34O[C@H](C[C@@H](C)[C@@H]3[C@@]12C)[C@@H](C(C)(C)O)O4
> 10 µM: all assays above

C[C@H](CC(=O)[C@H](O)C(C)(C)O)[C@H]1C(=O)C[C@@]2(C)C3=CC[C@@H]4C(=CC[C@H](O)C4(C)C)CC3=CC[C@]12C
> 10 µM: all assays above

C[C@H](CC(=O)[C@H](O)C(C)(C)O)[C@H]1C(=O)C[C@@]2(C)C3=CC[C@H]4C(C)(C)[C@@H](O[C@@H]5OC[C@@H](O)[C@H](O)[C@H]5O)CC[C@]4(O)CC3=CC[C@]12C
> 10 µM: all assays above

C[C@H](CC(=O)[C@@H](O)C(C)(C)O)[C@H]1C(=O)C[C@@]2(C)C3=CC[C@@H]4C(=CC[C@H](O)C4(C)C)CC3=CC[C@]12C
> 10 µM: all assays above

C[C@H](CC(=O)[C@@H]1OC1(C)C)[C@H]1C(=O)C[C@@]2(C)C3=CC[C@H]4C(C)(C)[C@@H](O[C@@H]5OC[C@@H](O)[C@H](O)[C@H]5O)CC[C@@]4(O)CC3=CC[C@]12C
> 10 µM: all assays above

CC(=O)O[C@@H]1C[C@@]23C[C@@]24CC[C@H](O[C@@H]2OC[C@@H](O)[C@H](O)[C@H]2O)C(C)(C)[C@@H]4CC[C@H]3[C@]2(C)C[C@@H]3O[C@](O)(C(=O)C(C)C)C[C@@H](C)[C@@H]3[C@@]12C
> 10 µM: all assays above

CC(=O)O[C@@H]1C[C@@]23C[C@@]24CC[C@H](O[C@@H]2OC[C@@H](O)[C@H](O)[C@H]2O)C(C)(C)[C@@H]4CC[C@H]3[C@]2(C)C[C@@H]3O[C@@]4(C[C@@H](C)[C@@H]3[C@@]12C)OC[C@]1(C)O[C@H]41
> 10 µM: all assays above

C[C@H](CC(=O)[C@@H]1OC1(C)C)[C@H]1C(=O)C[C@@]2(C)C3=CC[C@H]4C(C)(C)[C@@H](O[C@@H]5OC[C@@H](O)[C@H](O)[C@H]5O)CC[C@]4(O)CC3=CC[C@]12C
> 10 µM: all assays above

CC(=O)O[C@@H]1CO[C@@H](O[C@H]2CC[C@]34C[C@]35CC[C@]3(C)[C@H]6[C@H](C)C[C@H]7O[C@@]6(O[C@@H]7C(C)(C)OC(C)=O)[C@H](O)[C@@]3(C)[C@@H]5CC[C@H]4C2(C)C)[C@H](O)[C@H]1O
6.3 µM: [1]
> 10 µM: all other assays above

CC(=O)O[C@@H]1C[C@@]23C[C@@]24CC[C@H](O[C@@H]2OC[C@@H](O)[C@H](O)[C@H]2O)C(C)(C)[C@@H]4CC[C@H]3[C@]2(C)C[C@@H]3O[C@]4(C[C@@H](C)[C@@H]3[C@@]12C)O[C@H](O)[C@@]1(C)O[C@@H]41 [ACTEIN]
> 10 µM: all assays above

CC(=O)O[C@@H]1[C@@H](O)[C@H](O[C@H]2CC[C@]34C[C@]35CC[C@]3(C)[C@H]6[C@H](C)C[C@H]7O[C@@]6(O[C@@H]7C(C)(C)OC(C)=O)[C@H](O)[C@@]3(C)[C@@H]5CC[C@H]4C2(C)C)OC[C@H]1O
5.5 µM: [1]
> 10 µM: all other assays above

C=C(C)[C@@H](O)C(=O)C[C@@H](C)[C@H]1C(=O)C[C@@]2(C)C3=CC[C@H]4C(C)(C)[C@@H](O[C@@H]5OC[C@@H](O)[C@H](O)[C@H]5O)CC[C@@]45C[C@]35[C@@H](O)C[C@]12C
> 10 µM: all assays above

C[C@@H]1C[C@H]2O[C@@]3(O[C@@H]2C(C)(C)O)[C@H](O)[C@@]2(C)[C@@H]4CC[C@H]5C(C)(C)[C@@H](O[C@@H]6OC[C@@H](O)[C@H](O)[C@H]6O)CC[C@@]56C[C@@]46C[C@@H](O)[C@]2(C)[C@@H]13
> 10 µM: all assays above

CC(=O)O[C@@H]1C[C@@]23C[C@@]24CC[C@H](O[C@@H]2OC[C@@H](O)[C@H](O)[C@H]2O)C(C)(C)[C@@H]4CC[C@H]3[C@]2(C)C[C@@H]3O[C@]4(O)[C@H](OC(C)(C)[C@@H]4O)[C@@H](C)[C@@H]3[C@@]12C
> 10 µM: all assays above

CC(=O)O[C@@H]1C[C@@]23C[C@@]24CC[C@H](O[C@@H]2OC[C@@H](O)[C@H](O)[C@H]2O)C(C)(C)[C@@H]4CC[C@H]3[C@]2(C)C[C@@H]3OC(C(O)C(C)(C)O)=C[C@@H](C)[C@@H]3[C@@]12C (stereo not given in full)
> 10 µM: all assays above
